Activity calls are given as the source filed them. No cut-off for these calls is given here.
Assays:
[1] = target: DNA topoisomerase 2-alpha (Homo sapiens) (UniProt P11388); experiment: Inhibition of full-length human recombinant topoisomerase 2-alpha-mediated decatenation activity of kDNA at >10 uM by ethidium bromide based gel-assay
[2] = target: DNA topoisomerase 2-alpha (Homo sapiens) (UniProt P11388); experiment: Inhibition of full-length human recombinant topoisomerase 2-alpha assessed as conversion of […] DNA at 100 uM by ethidium bromide based gel-assay
[3] = target: DNA topoisomerase 2-alpha (Homo sapiens) (UniProt P11388); experiment: Inhibition of full-length human recombinant topoisomerase 2-alpha mediated relaxation and cleavage of supercoiled pBR322 plasmid DNA to linear DNA by ethidium bromide staining based gel electrophoresis assay
In short: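 Recombinant full-length human topoisomerase IIα with supercoiled pBR322 DNA at 37 °C. Components mixed on ice before drug addition. Complexes trapped with SDS; products run on ethidium bromide gels. Linear DNA identified against a HindIII-linearized marker; repeated on three days.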

K562 [4] = experiment: Relative resistance, ratio of IC50 for etoposide-resistant human K/VP.5 cells to IC50 for human K562 cells; type: functional
K562 [5] = experiment: Cytotoxicity against human K562 cells assessed as cell growth inhibition after 72 hrs by MTS assay; type: functional, cell-based; details: K562, 72 h
[6] = Cytotoxicity against etoposide-resistant human K/VP.5 cells assessed as cell growth inhibition after 72 hrs by MTS assay; type: functional, cell-based; details: K/VP.5, 72 h
In short: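 K/VP.5 cells are a K562-derived subline, 26-fold etoposide-resistant, with decreased topoisomerase IIα mRNA and protein. Cells were grown in suspension in αMEM with 10% fetal calf serum. Drugs were given from DMSO stocks, with final DMSO typically 0.4% or less. Read-out was MTS absorbance after 72 h. Typically nine concentrations were run in duplicate on two days. IC50 came from a four-parameter logistic fit.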

K562 [7] = experiment: Induction of apoptosis in human K562 cells assessed as increase in caspase 3/7 activity at 1 uM by luminescence analysis; type: functional, cell-based; details: TDE = time-dependent effect
In short: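 K562 cells at 2 × 10^5 cells/mL treated with vehicle or 1 µM compound for 24 or 48 h. Lysates assayed with a luminogenic DEVD-aminoluciferin caspase-3/7 substrate and read by luminescence. Four wells (eight for control); unpaired t-test vs control; repeated on two days.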

K562 [8] = experiment: Induction of apoptosis in human K562 cells assessed as decrease in proportion of viable cells at 1 uM after 24 to 48 hrs by annexin V-FITC/propidium iodide staining based two-color fluorescence flow cytometry; type: functional, cell-based
In short: (§1)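 K562 cells (1 × 10^6/mL), untreated or given 1 µM compound (10 µM etoposide control) at 37 °C for 24 h or 48 h. Annexin V-FITC plus propidium iodide two-colour flow cytometry. Cells are scored as viable, apoptotic-only (annexin+/PI−), apoptotic/necrotic (annexin+/PI+) or necrotic.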

K562 [9] = experiment: Induction of DNA double strand breaks in human K562 cells assessed as increase in gamma-H2AX level at 25 uM after 4 hrs by chemiluminescence analysis; type: functional, cell-based
In short: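 K562 cells (3.4 × 10^5/mL) exposed 4 h at 37 °C to 25 µM drug or DMSO. Lysed in Tris pH 6.7/SDS buffer; 50 µg protein on 14% SDS-PAGE, PVDF blot. Rabbit anti-γH2AX (1:1000, overnight), GAPDH loading control, HRP secondary. Chemiluminescence imaged by CCD.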

CHO [10] = experiment: Induction of apoptosis in CHO cells assessed as increase in sub-G0/G1 cell population at 1 uM after 49 hrs by propidium iodide staining based flow cytometry; type: functional; details: Cricetulus griseus
In short: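 CHO cells grown to confluence in α-MEM/10% FCS, serum-starved 48 h (0% FCS), then seeded at 2 × 10^5 cells/mL and repleted with 10% FCS. Continuously treated from repletion with 1 µM compound (10 µM etoposide, DMSO control) for various times. Propidium iodide DNA staining, flow cytometric phase distribution including sub-G0/G1.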

K562 [11] = experiment: Induction of apoptosis in human K562 cells assessed as increase in proportion of apoptotic and apoptotic/necrotic cells at 1 uM after 24 to 48 hrs by annexin V-FITC/propidium iodide staining based two-color fluorescence flow cytometry; type: functional, cell-based; in short: as §1
CHO [12] = experiment: Induction of apoptosis in CHO cells assessed as increase in sub-G0/G1 cell population at 10 uM after 49 hrs by propidium iodide staining based flow cytometry (Rvb <2%); type: functional, Cricetulus griseus
K562 [13] = experiment: Induction of apoptosis in human K562 cells assessed as decrease in proportion of viable cells at 10 uM after 24 to 48 hrs by annexin V-FITC/propidium iodide staining based two-color fluorescence flow cytometry; type: functional, cell-based
CHO [14] = experiment: Induction of cell cycle arrest in CHO cells assessed as accumulation at G2/M phase at 10 uM after 21 hrs by propidium iodide staining based flow cytometry; type: functional; details: Cricetulus griseus
K562 [15] = experiment: Induction of apoptosis in human K562 cells assessed as increase in proportion of apoptotic and apoptotic/necrotic cells at 10 uM after 24 to 48 hrs by annexin V-FITC/propidium iodide staining based two-color fluorescence flow cytometry; type: functional, cell-based
[16] = target: DNA topoisomerase 2-alpha (Homo sapiens) (UniProt P11388); experiment: Inhibition of full-length human recombinant topoisomerase 2-alpha-mediated decatenation activity of kDNA by ethidium bromide based gel-assay
CHO [17] = experiment: Induction of cell cycle arrest in CHO cells assessed as accumulation at G2/M phase at 1 uM by propidium iodide staining based flow cytometry; type: functional; details: Cricetulus griseus

Chain of DNA topoisomerase 2-alpha (Homo sapiens) (P11388 whole entry): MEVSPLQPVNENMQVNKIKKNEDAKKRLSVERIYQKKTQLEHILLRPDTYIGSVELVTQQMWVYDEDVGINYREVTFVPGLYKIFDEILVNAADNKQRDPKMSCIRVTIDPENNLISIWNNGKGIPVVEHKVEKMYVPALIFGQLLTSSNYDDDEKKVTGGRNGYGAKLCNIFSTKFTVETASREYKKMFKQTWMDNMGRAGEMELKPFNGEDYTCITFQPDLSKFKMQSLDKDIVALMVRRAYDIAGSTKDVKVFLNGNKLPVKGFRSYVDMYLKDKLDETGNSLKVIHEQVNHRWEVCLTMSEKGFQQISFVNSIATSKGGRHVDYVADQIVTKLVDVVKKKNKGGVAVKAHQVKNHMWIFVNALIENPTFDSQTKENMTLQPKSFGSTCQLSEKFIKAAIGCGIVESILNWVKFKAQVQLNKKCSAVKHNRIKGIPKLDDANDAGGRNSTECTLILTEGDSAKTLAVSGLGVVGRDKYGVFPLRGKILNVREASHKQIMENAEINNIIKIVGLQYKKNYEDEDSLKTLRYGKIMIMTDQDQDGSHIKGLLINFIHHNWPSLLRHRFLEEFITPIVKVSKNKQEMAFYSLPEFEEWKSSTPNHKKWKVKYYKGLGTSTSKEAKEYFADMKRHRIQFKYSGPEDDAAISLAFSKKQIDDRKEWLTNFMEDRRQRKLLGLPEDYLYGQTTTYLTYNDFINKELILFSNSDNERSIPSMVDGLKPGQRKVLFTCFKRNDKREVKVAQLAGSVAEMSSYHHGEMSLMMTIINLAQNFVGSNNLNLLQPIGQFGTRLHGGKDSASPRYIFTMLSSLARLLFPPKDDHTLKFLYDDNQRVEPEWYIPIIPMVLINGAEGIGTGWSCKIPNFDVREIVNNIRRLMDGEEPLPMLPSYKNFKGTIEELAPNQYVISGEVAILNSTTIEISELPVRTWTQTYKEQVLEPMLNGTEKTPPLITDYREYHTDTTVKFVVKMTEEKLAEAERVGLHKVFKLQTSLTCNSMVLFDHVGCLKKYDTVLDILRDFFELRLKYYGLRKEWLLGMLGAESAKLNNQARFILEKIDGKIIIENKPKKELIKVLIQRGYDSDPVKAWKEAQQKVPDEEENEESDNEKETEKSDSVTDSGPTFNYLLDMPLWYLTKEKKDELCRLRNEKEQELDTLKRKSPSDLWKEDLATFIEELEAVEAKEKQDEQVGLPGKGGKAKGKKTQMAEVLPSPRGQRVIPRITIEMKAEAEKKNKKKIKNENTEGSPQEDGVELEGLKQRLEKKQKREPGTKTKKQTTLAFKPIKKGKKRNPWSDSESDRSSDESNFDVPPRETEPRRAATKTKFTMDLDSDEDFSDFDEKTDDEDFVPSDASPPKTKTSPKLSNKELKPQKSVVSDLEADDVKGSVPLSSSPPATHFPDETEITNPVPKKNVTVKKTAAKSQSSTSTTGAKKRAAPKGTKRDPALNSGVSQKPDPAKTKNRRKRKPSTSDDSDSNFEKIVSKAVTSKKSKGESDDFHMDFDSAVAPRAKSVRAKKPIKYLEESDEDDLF

Question: With COc1cc([C@@H]2c3cc4c(cc3[C@@H](NC(=O)CN3CCN(CCCCCCCCCCCCN5CCN(CC(=O)N[C@@H]6c7cc8c(cc7[C@@H](c7cc(OC)c(O)c(OC)c7)[C@H]7C(=O)OC[C@@H]76)OCO8)CC5)CC3)[C@H]3COC(=O)[C@H]23)OCO4)cc(OC)c1O as the compound, how does the “Inhibition of decatenation activity (qualitative)” value (“Inhibition … (qualitative)” for short) [1] read?
Answer: The value was “Active”.

Question: What about the “Inhibition (qualitative activity call)” value [2] of the same compound?
Answer: The value was “Active”.

Question: What about the “Effect on topoisomerase 2-alpha DNA cleavage (qualitative)” value (“Effect” for short) [3] of the same compound?
Answer: The value was “Dose-dependent effect”.

Question: And the “Ratio IC50” value (K562 [4])?
Answer: Its value is 8.2.

Question: What about the IC50 (K562 [5]) of the same compound?
Answer: The IC50 was 67 nM.

Question: What about the IC50 [6] of the same compound?
Answer: The IC50 was 549 nM.

Question: With COc1cc([C@@H]2c3cc4c(cc3[C@@H](NC(=O)CN3CCN(CCCCCCCCCCN5CCNCC5)CC3)[C@H]3COC(=O)[C@H]23)OCO4)cc(OC)c1O as the compound, how does the Activity (K562 [7]) read?
Answer: The Activity was “tde”.

Question: What about the “Inhibition … (qualitative)” value [1] of the same compound?
Answer: The value was “Active”.

Question: What about the Activity (K562 [8]) of the same compound?
Answer: The Activity was “Active”.

Question: And the Activity (K562 [9])?
Answer: Its Activity is “Active”.

Question: And the “Effect” value [3]?
Answer: The value was “Dose-dependent effect”.

Question: And the “Ratio IC50” value (K562 [4])?
Answer: Its value is 6.

Question: What about the Activity (CHO [10]) of the same compound?
Answer: Its Activity is “Active”.

Question: What about the IC50 (K562 [5]) of the same compound?
Answer: The IC50 was 26 nM.

Question: And the Activity (K562 [11])?
Answer: The Activity was “Active”.

Question: And the IC50 [6]?
Answer: The IC50 was 156 nM.

Question: For COc1cc([C@@H]2c3cc4c(cc3[C@@H](O[C@@H]3O[C@@H]5CO[C@@H](C)O[C@H]5[C@H](O)[C@H]3O)[C@H]3COC(=O)[C@H]23)OCO4)cc(OC)c1O [ETOPOSIDE], which “Inhibition … (qualitative)” value [1] is on record?
Answer: The value was “Active”.

Question: What about the Activity (CHO [12]) of the same compound?
Answer: Its Activity is 39%.

Question: What about the Activity (K562 [13]) of the same compound?
Answer: The Activity was “Active”.

Question: What about the Activity (CHO [14]) of the same compound?
Answer: The Activity was “Active”.

Question: And the Activity (K562 [9])?
Answer: The Activity was “Active”.

Question: What about the Activity (K562 [15]) of the same compound?
Answer: The Activity was “Active”.

Question: And the “Inhibition (qualitative activity call)” value [2]?
Answer: Its value is “Active”.

Question: And the “Effect” value [3]?
Answer: The value was “Dose-dependent effect”.

Question: What about the “Ratio IC50” value (K562 [4]) of the same compound?
Answer: Its value is 15.4.

Question: And the IC50 (K562 [5])?
Answer: Its IC50 is 163 nM.

Question: What about the IC50 [6] of the same compound?
Answer: The IC50 was 2500 nM.

Question: With COc1cc([C@@H]2c3cc4c(cc3[C@@H](NC(=O)CN3CCN(CCCN5CCNCC5)CC3)[C@H]3COC(=O)[C@H]23)OCO4)cc(OC)c1O as the compound, how does the inhibition [16] read?
Answer: The inhibition was “Active”.

Question: And the Activity (K562 [9])?
Answer: Its Activity is “Active”.

Question: What about the “Effect” value [3] of the same compound?
Answer: The value was “Dose-dependent effect”.

Question: And the “Ratio IC50” value (K562 [4])?
Answer: Its value is 10.5.

Question: And the IC50 (K562 [5])?
Answer: The IC50 was 1270 nM.

Question: What about the IC50 [6] of the same compound?
Answer: The IC50 was 13300 nM.

Question: Which Activity (K562 [7]) does the source give for COc1cc([C@@H]2c3cc4c(cc3[C@@H](NC(=O)CN3CCN(CCCCCCCCN5CCN(CC(=O)N[C@@H]6c7cc8c(cc7[C@@H](c7cc(OC)c(O)c(OC)c7)[C@H]7C(=O)OC[C@@H]76)OCO8)CC5)CC3)[C@H]3COC(=O)[C@H]23)OCO4)cc(OC)c1O here?
Answer: Its Activity is “tde”.

Question: What about the “Inhibition … (qualitative)” value [1] of the same compound?
Answer: Its value is “Active”.

Question: And the Activity (K562 [8])?
Answer: The Activity was “Active”.

Question: What about the Activity (K562 [9]) of the same compound?
Answer: Its Activity is “Active”.

Question: And the Activity (CHO [17])?
Answer: Its Activity is “Active”.

Question: And the “Inhibition (qualitative activity call)” value [2]?
Answer: Its value is “Active”.

Question: What about the “Effect” value [3] of the same compound?
Answer: Its value is “Dose-dependent effect”.

Question: And the “Ratio IC50” value (K562 [4])?
Answer: Its value is 7.4.

Question: And the Activity (CHO [10])?
Answer: Its Activity is “Active”.

Question: What about the IC50 (K562 [5]) of the same compound?
Answer: The IC50 was 16 nM.

Question: And the Activity (K562 [11])?
Answer: The Activity was “Active”.

Question: What about the IC50 [6] of the same compound?
Answer: Its IC50 is 115 nM.

Question: What does the source list for COc1cc([C@@H]2c3cc4c(cc3[C@@H](NC(=O)CN3CCN(CCCCCCCCN5CCNCC5)CC3)[C@H]3COC(=O)[C@H]23)OCO4)cc(OC)c1O?
Answer: Inhibition of decatenation activity (qualitative) [1]: Active; Activity (K562 [9]): Active; Effect on topoisomerase 2-alpha DNA cleavage (qualitative) [3]: Dose-dependent effect; Ratio IC50 (K562 [4]): 5.4; IC50 (K562 [5]): 103 nM; IC50 [6]: 556 nM

Reference: ChEMBL document CHEMBL3588757, “Structure-based design, synthesis and biological testing of piperazine-linked bis-epipodophyllotoxin etoposide analogs” (Bioorg Med Chem, 2015)
